The record followed here is ChEMBL document CHEMBL3868589, “Purification, Conformational Analysis, and Properties of a Family of Tigerinin Peptides from Skin Secretions of the Crowned Bullfrog Hoplobatrachus occipitalis” (J Nat Prod, 2016).

Data set [1] is described as follows: Induction of GLP1 release in mouse GLUTag cells at 1 uM after 2 hrs in presence of 2 mM glucose by ELISA relative to basal level. In general terms: An ELISA detects its analyte on a solid surface through an enzyme-linked reagent.
For data set [2], the species on record is Mus musculus. Description: Toxicity in NIH Swiss mouse erythrocytes assessed as hemolytic activity up to 500 uM incubated for 60 mins. The following applies: erythrocyte, 1 h. In a few lines:
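Washed erythrocytes (2 × 10^7 cells) from male NIH Swiss mice incubated 60 min at 37 °C with peptides at 31−500 μM. LC50 taken as mean concentration giving 50% hemolysis across three independent incubations.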

The species entered for data set [3] is Mus musculus. Description: Cytotoxicity in mouse GLUTag cells assessed as effect on plasma membrane integrity through LDH release up to 1 uM after 20 mins in presence of glucose by nonradioactive CytoTox96 assay. In kind it is toxicity, cell-based. The procedure, abridged:
(§1)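 BRIN-BD11 and GLUTag cells exposed to peptides (1 nM to 1 μM; n = 3) for 20 min at 37 °C in KRB buffer with 5.6 mM glucose. Membrane integrity judged by LDH in supernatant, measured with CytoTox96 nonradioactive kit.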
(LDH leaks from cells whose membrane has failed.)

The test system of data set [4] is BRIN-BD11. Description: Inhibition of Katp in rat BRIN-BD11 cells assessed as minimum concentration required to produce increase in rate of insulin release over the basal rate after 20 mins in presence of 5.6 mM glucose by radioimmunoassay. The data set is classed as cell-based. In a few lines:
(§2)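 BRIN-BD11 clonal β-cells attached overnight at 37 °C, then 20 min at 37 °C in KRB buffer with 5.6 mM glucose, peptides up to 1 μM. Insulin in supernatant by radioimmunoassay, expressed per 10^6 cells per 20 min. Parallel controls: 10 mM alanine, 1 μM GLP-1, 30 mM KCl.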

Data set [5] is described as follows: Induction of GLP1 release in mouse GLUTag cells assessed as minimum concentration required to produce increase in rate of GPL1 release over the basal rate after 2 hrs in presence of 2 mM glucose by ELISA.
The test system of data set [6] is BRIN-BD11. Description: Inhibition of Katp in rat BRIN-BD11 cells assessed as insulin release at 1 uM after 20 mins in presence of 5.6 mM glucose by radioimmunoassay relative to basal level. The arrangement: scale not given: the % may be the effect or the level left. In kind it is cell-based. In a few lines:
as §2

Another data set is filed under the species Rattus norvegicus. Briefly: Cytotoxicity in rat BRIN-BD11 cells assessed as effect on plasma membrane integrity through LDH release up to 1 uM after 20 mins in presence of glucose by nonradioactive CytoTox96 assay. In kind it is toxicity, cell-based. The following applies: brin-bd11, 20 min. The procedure, abridged:
as §1

For data set [7], the system named is BRIN-BD11. Briefly: Inhibition of Katp in rat BRIN-BD11 cells assessed as minimum concentration required to produce 83% increase in rate of insulin release over the basal rate after 20 mins in presence of 5.6 mM glucose by radioimmunoassay. The data set is classed as cell-based. In a few lines:
as §2

For data set [8], the species on record is Mus musculus. Briefly: Antiinflammatory activity in C57BL/6 mouse unstimulated peritoneal cells assessed as reduction of IFN-gamma at 1 ug/ml after 24 hrs by ELISA. In kind it is functional. In a few lines: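 Peritoneal cells lavaged with 5 mL cold PBS from unstimulated adult C57BL/6 mice (mixed macrophages, B-, T-, NK cells), resuspended in RPMI 1640 + 10% FBS, 2 × 10^5 cells/well. Peptides at 1, 5 and 10 μg/mL for 24 h at 37 °C; three independent incubations, 6 mice per group. IFN-γ in cell-free supernatant by ELISA in triplicate, compared with medium only.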

The nature of data set [9]: Induction of GLP1 release in mouse GLUTag cells at 10 nM after 2 hrs by ELISA relative to basal level.
Data set [10] has as its system BRIN-BD11. Briefly: Inhibition of Katp in rat BRIN-BD11 cells assessed as increase in insulin release after 20 mins by radioimmunoassay. The data set is classed as cell-based.
The subject of data set [11] is BRIN-BD11. Briefly: Inhibition of Katp in rat BRIN-BD11 cells assessed as increase in rate of insulin release after 20 mins in presence of 5.6 mM glucose by radioimmunoassay relative to basal level. In kind it is cell-based. In a few lines: as §2
Data set [12] is described as follows: Induction of increase in glucose-induced insulin secretion in rat BRIN-BD11 cells assessed as insulin release per million cells at 10 mM after 20 mins by radioimmunoassay (reference value: 1 +/- 0.03 ng). The data set is classed as functional. In a few lines: as §2
Data set [13] can be described thus: Induction of increase in glucose-induced insulin secretion in rat BRIN-BD11 cells assessed as insulin release per million cells at 30 mM after 20 mins by radioimmunoassay (reference value: 1 +/- 0.03 ng). The data set is classed as functional. The procedure, abridged: as §2

Active and inactive are the calls of the source. No cut-off for these calls is given here. Where a SMILES comes first, the peptide text is derived from it.

In the case of `CC[C@H](C)[C@H](NC(=O)[C@@H](N)CCCNC(=N)N)C(=O)N[C@@H](CS)C(=O)N[C@H](C(=O)N[C@@H](C)C(=O)N[C@H](C(=O)N1CCC[C@H]1C(=O)N[C@@H](CC(C)C)C(=O)N1CCC[C@H]1C(=O)N[C@@H](CCSC)C(=O)N[C@@H](CS)C(=O)N[C@@H](CC(C)C)C(=O)O)[C@@H](C)CC)[C@@H](C)O` (H-RICTAIPLPMCL-OH), the Activity in data set [1] was 217.5%; in the data set filed under Mus musculus [2], “Non-Toxic”; in the data set listed under Mus musculus [3] it was “Non-Toxic”; in the data set on BRIN-BD11 [4] it was 1 ×10⁻⁷ M; in data set [5], 1 ×10⁻⁶ M; with BRIN-BD11 [6], 233%. Besides, in the data set listed under Rattus norvegicus, the Activity result is on record as “Non-Toxic”.
Take `CC[C@H](C)[C@H](NC(=O)[C@@H](N)CCCNC(=N)N)C(=O)N[C@@H](CS)C(=O)N[C@H](C(=O)N1CCC[C@H]1C(=O)N[C@H](C(=O)N1CCC[C@H]1C(=O)N[C@@H](Cc1ccccc1)C(=O)N1CCC[C@H]1C(=O)N[C@@H](CCSC)C(=O)N[C@@H](CS)C(=O)N[C@@H](Cc1ccc(O)cc1)C(=O)O)[C@@H](C)CC)[C@@H](C)O` (H-RICTPIPFPMCY-OH): the Activity was 159% in data set [1]; 1 ×10⁻⁹ M with BRIN-BD11 [7]; “Non-Toxic” in the data set filed under Mus musculus [2]; “Non-Toxic” in the data set filed under Mus musculus [3]; 395% in the data set with BRIN-BD11 [6]; “Non-Toxic” in the data set listed under Rattus norvegicus.
As to `CC[C@H](C)[C@H](NC(=O)[C@H](CS)NC(=O)[C@@H](NC(=O)[C@@H](N)CCCNC(=N)N)[C@@H](C)O)C(=O)N1CCC[C@H]1C(=O)N[C@H](C(=O)N1CCC[C@H]1C(=O)N[C@@H](CC(C)C)C(=O)N[C@H](C(=O)N[C@@H](CCSC)C(=O)N[C@@H](CS)C(=O)O)C(C)C)[C@@H](C)CC` (H-RTCIPIPLVMC-OH), the Activity is 193% in [1]; “Non-Toxic” in the data set filed under Mus musculus [2]; “Non-Toxic” in the data set listed under Mus musculus [3]; 1 ×10⁻⁷ M in the data set with BRIN-BD11 [4]; 1 ×10⁻⁷ M in [5]; 201% in the data set on BRIN-BD11 [6]. For the same compound, in the data set filed under Rattus norvegicus, the Activity entry is “Non-Toxic”. Further, the result in the data set filed under Mus musculus [8] was Active.
In the case of `CC[C@H](C)[C@H](NC(=O)[C@H](CS)NC(=O)[C@@H](NC(=O)[C@@H](N)CCCNC(=N)N)[C@@H](C)O)C(=O)N1CCC[C@H]1C(=O)N[C@H](C(=O)N1CCC[C@H]1C(=O)N1CCC[C@H]1C(=O)N[C@H](C(=O)N[C@@H](CS)C(=O)N[C@@H](Cc1ccccc1)C(=O)O)C(C)C)[C@@H](C)CC` (H-RTCIPIPPVCF-OH), in the data set filed under Mus musculus [8], the outcome was Active. In addition, the Activity is 289.3% in [9]; “Non-Toxic” in the data set listed under Mus musculus [2]; “Non-Toxic” in the data set listed under Mus musculus [3]; 1 ×10⁻⁶ M in the data set with BRIN-BD11 [4]; 1 ×10⁻⁸ M in data set [5]; 163% with BRIN-BD11 [6]. Moreover, the Activity entry in the data set listed under Rattus norvegicus is reported as “Non-Toxic”.
Consider `CC[C@H](C)[C@H](NC(=O)[C@H](C)NC(=O)[C@H](CO)NC(=O)[C@H](CS)NC(=O)[C@@H](NC(=O)[C@@H](N)CCCNC(=N)N)C(C)C)C(=O)N1CCC[C@H]1C(=O)N[C@@H](CC(C)C)C(=O)N1CCC[C@H]1C(=O)N[C@@H](Cc1c[nH]c2ccccc12)C(=O)N[C@@H](CS)C(=O)N[C@@H](Cc1cnc[nH]1)C(=O)O` (H-RVCSAIPLPWCH-OH), for which the inhibition result in the data set with BRIN-BD11 [10] and with BRIN-BD11 [11] was “Dose-dependent effect” throughout.
Consider `C[C@H](N)C(=O)O` [ALANINE], for which, in data set [12], the Activity is given as 3.05 ng.
Regarding `[Cl-].[K+]` [POTASSIUM CHLORIDE], the Activity in [13] was 4.05 ng.
